Test results as given in ChEMBL document CHEMBL1142089, “High-level telithromycin resistance in a clinical isolate of Streptococcus pneumoniae” (2007).
Converted amounts (≈) assume the structure as drawn.

How the values were obtained:
Assay type in all cases: functional
Streptococcus pneumoniae [1] = test: Antimicrobial activity against Streptococcus pneumoniae BSF-11524 isolate with erm(B) and L4 mutation
In short: (§1)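 MIC by agar dilution per CLSI guidelines, also by Etest. Pneumococci grown at 37°C in 5% CO2 on Mueller-Hinton agar with 5% horse blood. Interpreted with CLSI breakpoints; for telithromycin ≤1 μg/ml susceptible, 2 μg/ml intermediate, ≥4 μg/ml resistant.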

Streptococcus pneumoniae [2] = test: Antimicrobial activity against Streptococcus pneumoniae PC13 transformants; in short: as §1
Streptococcus pneumoniae [3] = test: Antimicrobial activity against Streptococcus pneumoniae PC13 isolate with erm(B) mutation; in short: as §1
Streptococcus pneumoniae [4] = test: Antimicrobial activity against Streptococcus pneumoniae PC13 isolate with L4 mutation; in short: as §1
Streptococcus pneumoniae [5] = test: Antimicrobial activity against Streptococcus pneumoniae PC13 isolate with L4 69GTG71 to TPS mutation; in short: as §1
Streptococcus pneumoniae [6] = test: Antimicrobial activity against Streptococcus pneumoniae R6 transformants; in short: as §1
Streptococcus pneumoniae [7] = test: Antimicrobial activity against Streptococcus pneumoniae R6 with L4 mutation; in short: as §1
Streptococcus pneumoniae [8] = test: Antimicrobial activity against Streptococcus pneumoniae R6 with L4 69GTG71 to TPS mutation; in short: as §1

SMILES	MIC (Streptococcus pneumoniae [1]) [µg/mL]	MIC (Streptococcus pneumoniae [2]) [µg/mL]	MIC (Streptococcus pneumoniae [3]) [µg/mL]	MIC (Streptococcus pneumoniae [4]) [µg/mL]	MIC (Streptococcus pneumoniae [5]) [µg/mL]	MIC (Streptococcus pneumoniae [6]) [µg/mL]	MIC (Streptococcus pneumoniae [7]) [µg/mL]	MIC (Streptococcus pneumoniae [8]) [µg/mL]
CC[C@H]1OC(=O)[C@H](C)[C@@H](O[C@H]2C[C@@](C)(OC)[C@@H](O)[C@H](C)O2)[C@H](C)[C@@H](O[C@@H]2O[C@H](C)C[C@H](N(C)C)[C@H]2O)[C@](C)(O)C[C@@H](C)C(=O)[C@H](C)[C@@H](O)[C@]1(C)O [ERYTHROMYCIN]	> 256	> 256	> 256	> 256	> 256	0.094 (≈ 0.128 µM)	> 256	> 256
CC[C@H]1OC(=O)[C@H](C)C(=O)[C@H](C)[C@@H](O[C@@H]2O[C@H](C)C[C@H](N(C)C)[C@H]2O)[C@](C)(OC)C[C@@H](C)C(=O)[C@H](C)[C@H]2N(CCCCn3cnc(-c4cccnc4)c3)C(=O)O[C@]12C [TELITHROMYCIN]	> 256	0.06 (≈ 0.0739 µM)	1 (≈ 1.23 µM)	> 256	> 256	0.015 (≈ 0.0185 µM)	0.12 (≈ 0.148 µM)	0.12 (≈ 0.148 µM)
O=C(N[C@H](CO)[C@H](O)c1ccc([N+](=O)[O-])cc1)C(Cl)Cl [CHLORAMPHENICOL]	2 (≈ 6.19 µM)	12 (≈ 37.1 µM)	12 (≈ 37.1 µM)	12 (≈ 37.1 µM)	12 (≈ 37.1 µM)	1.5 (≈ 4.64 µM)	2 (≈ 6.19 µM)	2 (≈ 6.19 µM)
CC[C@H]1OC(=O)[C@H](C)[C@@H](O[C@H]2C[C@@](C)(OC)[C@@H](O)[C@H](C)O2)[C@H](C)[C@@H](O[C@@H]2O[C@H](C)C[C@H](N(C)C)[C@H]2O)[C@](C)(O)C[C@@H](C)CN(C)[C@H](C)[C@@H](O)[C@]1(C)O [AZITHROMYCIN]	> 256	> 256	> 256	> 256	> 256	0.25 (≈ 0.334 µM)	> 256	> 256
CC[C@H]1OC(=O)[C@H](C)[C@@H](O[C@H]2C[C@@](C)(OC)[C@@H](O)[C@H](C)O2)[C@H](C)[C@@H](O[C@@H]2O[C@H](C)C[C@H](N(C)C)[C@H]2O)[C@](C)(OC)C[C@@H](C)C(=O)[C@H](C)[C@@H](O)[C@]1(C)O [CLARITHROMYCIN]	> 256	> 256	> 256	> 256	> 256	0.06 (≈ 0.0802 µM)	24 (≈ 32.1 µM)	24 (≈ 32.1 µM)
CN(C)[C@@H]1C(O)=C(C(N)=O)C(=O)[C@@]2(O)C(O)=C3C(=O)c4c(O)cccc4[C@@](C)(O)[C@H]3C[C@@H]12 [TETRACYCLINE]	12 (≈ 27 µM)	12 (≈ 27 µM)	8 (≈ 18 µM)	12 (≈ 27 µM)	8 (≈ 18 µM)	0.094 (≈ 0.212 µM)	0.094 (≈ 0.212 µM)	0.06 (≈ 0.135 µM)
CCC[C@@H]1C[C@@H](C(=O)N[C@@H]([C@H]2O[C@H](SC)[C@H](O)[C@@H](O)[C@H]2O)[C@H](C)Cl)N(C)C1 [CLINDAMYCIN]	> 256	> 256	> 256	> 256	> 256	0.06 (≈ 0.141 µM)	0.125 (≈ 0.294 µM)	0.094 (≈ 0.221 µM)
